Measurements: ChEMBL document CHEMBL4414571, “Sordarin Diterpene Glycosides with an Unusual 1,3-Dioxolan-4-one Ring from the Zoanthid-Derived Fungus Curvularia hawaiiensis TA26-15” (2019)
In brackets after ≈: the same amount, converted by molar mass.

Tested on: Candida albicans
Assay: Antifungal activity against Candida albicans ATCC 10231 by NCCLS-protocol based microplate reader analysis
Assay type: functional
Procedure, shortened: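 Broth microdilution per NCCLS. Strains grown on potato dextrose agar; inoculum prepared from broth culture (28 °C, 48 h) and adjusted to 104 mycelial fragments/mL. Compounds from 100 μM DMSO stock were serially diluted in triplicate, spore suspension added to 200 μL final volume. Carbendazim served as positive control. Absorbance read at 492 nm after incubation; MIC calculated.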

Point of comparison: CO[C@@H]1[C@@H](C)O[C@@H](OC[C@@]23C[C@@H]4[C@H](C)CC[C@H]4[C@@]4(C=O)C[C@@H]2C=C(C(C)C)[C@@]34C(=O)O)[C@@H](O)[C@@]12OC(=O)[C@H](CCCCCCCC(=O)O)O2, MIC 3.7 µM (≈ 2.56 µg/mL). Against it:
- CO[C@@H]1[C@@H](C)O[C@@H](OC[C@@]23C[C@@H]4[C@H](C)CC[C@H]4[C@@]4(C=O)C[C@@H]2C=C(C(C)C)[C@@]34C(=O)O)[C@@H](O)[C@@]12OC(=O)[C@H](CCCCCC(=O)O)O2 — 2.4-fold higher, 8.7 µM (≈ 5.77 µg/mL)
- COC(=O)CCCCCCC[C@@H]1O[C@@]2(OC1=O)[C@H](O)[C@H](OC[C@@]13C[C@@H]4[C@H](C)CC[C@H]4[C@@]4(C(=O)O)C[C@@H]1C=C(C(C)C)[C@@]34C(=O)O)O[C@H](C)[C@H]2OC — 3.5-fold higher, 13 µM (≈ 9.37 µg/mL)
- COC(=O)CCCCCCC[C@@H]1O[C@@]2(OC1=O)[C@H](O)[C@H](OC[C@@]13C[C@@H]4[C@H](C)CC[C@H]4[C@@]4(C=O)C[C@@H]1C=C(C(C)C)[C@@]34C(=O)O)O[C@H](C)[C@H]2OC — within 1.5-fold, 2.9 µM (≈ 2.04 µg/mL)
- COC(=O)Nc1nc2ccccc2[nH]1 [CARBENDAZIM] — 23-fold lower, 0.16 µM (≈ 0.0306 µg/mL)
- CO[C@@H]1[C@@H](C)O[C@@H](OC[C@@]23C[C@@H]4[C@H](C)CC[C@H]4[C@@]4(C(=O)O)C[C@@H]2C=C(C(C)C)[C@@]34C(=O)O)[C@@H](O)[C@@]12OC(=O)[C@H](CCCCCCCC(=O)O)O2 — 4.1-fold higher, 15 µM (≈ 10.6 µg/mL)
- CC(C)C1=C[C@H]2C[C@]3(C=O)[C@@H]4CC[C@@H](C)[C@H]4C[C@@]2(CO)[C@]13C(=O)O — 4.9-fold higher, 18 µM (≈ 5.98 µg/mL)
- CO[C@@H]1[C@@H](C)O[C@@H](OC[C@@]23C[C@@H]4[C@H](C)CC[C@H]4[C@@]4(C=O)C[C@@H]2C=C(C(C)C)[C@@]34C(=O)O)[C@@H](O)[C@@]12OC(=O)[C@H](CCCC(=O)O)O2 — 3.2-fold higher, 12 µM (≈ 7.62 µg/mL)
- CC(C)C1=C[C@H]2C[C@]3(C(=O)O)[C@@H]4CC[C@@H](C)[C@H]4C[C@@]2(CO)[C@]13C(=O)O — 6.5-fold higher, 24 µM (≈ 8.36 µg/mL)
- COC(=O)CCC[C@@H]1O[C@@]2(OC1=O)[C@H](O)[C@H](OC[C@@]13C[C@@H]4[C@H](C)CC[C@H]4[C@@]4(C=O)C[C@@H]1C=C(C(C)C)[C@@]34C(=O)O)O[C@H](C)[C@H]2OC — 2.6-fold higher, 9.8 µM (≈ 6.36 µg/mL)
